The record followed here is ChEMBL document CHEMBL4177742, “Synthesis and biological evaluation of 4β-(thiazol-2-yl)amino-4'-O-demethyl-4-deoxypodophyllotoxins as topoisomerase-II inhibitors” (Bioorg Med Chem Lett, 2018).

The subject of assay [1] is A549. The assay is described as follows: Cytotoxicity against human A549 cells assessed as reduction in inhibition of cell growth incubated for 48 hrs by MTT assay. It counts as functional, cell-based. To be noted: A549, 48 h.
A further assay has as its system WI-38. The assay is described as follows: Cytotoxicity against human WI38 cells assessed as reduction in inhibition of cell growth incubated for 48 hrs by MTT assay. It counts as cell-based. Particulars: WI-38, 48 h. (Formazan colour is commonly taken as a measure of viable cells.)
In another assay the test system is LoVo. The assay is described as follows: Cytotoxicity against human LoVo cells assessed as reduction in inhibition of cell growth incubated for 48 hrs by MTT assay. Type of assay: functional, cell-based.
The subject of another assay is HeLa. The assay is described as follows: Cytotoxicity against human HeLa cells assessed as reduction in inhibition of cell growth incubated for 48 hrs by MTT assay. It counts as functional, cell-based.
The next assay deals with HepG2. The assay is described as follows: Cytotoxicity against human HepG2 cells assessed as reduction in inhibition of cell growth incubated for 48 hrs by MTT assay. Type of assay: functional, cell-based. Particulars: HepG2, 48 h.
In assay [2] the test system is A549. The assay is described as follows: Induction of cell cycle arrest in human A549 cells assessed as increase in cyclin B1 protein level at 1 to 10 uM incubated for 12 hrs by Western blotting. It counts as functional, cell-based. In short, it runs like this: (§1)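 For G2/M regulators, A549 cells were exposed 12 h to 1, 5 or 10 μM and analysed by western blotting for cyclin B1 and cdc2(p34).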

Assay [3] has as its system A549. The assay is described as follows: Induction of DNA double stranded breaks in human A549 cells assessed as increase in ATM phosphorylation levels at 1 to 10 uM incubated for 12 hrs by Western blotting. It counts as functional, cell-based. The gist of the method: (§2)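 A549 cells exposed for 12 h to 1, 5 or 10 μM alongside vehicle and etoposide (5 μM) as a reference. Lysates were probed by western blotting for phospho-H2AX (Ser-139, γH2AX), p73 and phospho-ATM.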

The subject of assay [4] is A549. The assay is described as follows: Induction of DNA double stranded breaks in human A549 cells assessed as increase in gamma-H2Ax level at 1 to 5 uM incubated for 12 hrs by DAPI staining based immunofluorescence assay. It counts as functional, cell-based. The gist of the method: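 A549 cells were treated 12 h with vehicle, 1 μM or 5 μM, then immunostained with anti-γH2AX antibody and counterstained with DAPI. Nuclear γH2AX foci were scored by immunofluorescence as a marker of DNA double-strand breaks.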

Assay [5] concerns A549. The assay is described as follows: Inhibition of topoisomerase 2beta protein expression in human A549 cells at 1 to 10 uM incubated for 12 hrs by Western blotting. It counts as functional, cell-based. In short, it runs like this: (§3)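 Topo-IIα and topo-IIβ expression was measured in A549 cells treated 12 h at 1, 5 and 10 μM, with etoposide (5 μM) as a reference treatment.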
A general note: Immunoblotting shows a protein as a band on a membrane.

Assay [6] concerns A549. The assay is described as follows: Induction of DNA double stranded breaks in human A549 cells assessed as increase in p73 protein levels at 1 to 10 uM incubated for 12 hrs by Western blotting. Type of assay: functional, cell-based. In short, it runs like this: as §2
The test system of assay [7] is A549. The assay is described as follows: Induction of DNA double stranded breaks in human A549 cells assessed as increase in gamma-H2Ax level at 1 to 10 uM incubated for 12 hrs by Western blotting. Type of assay: functional, cell-based. In short, it runs like this: as §2
Assay [8] deals with A549. The assay is described as follows: Induction of cell cycle arrest in human A549 cells assessed as increase in cdc2(p34) protein level at 1 to 10 uM incubated for 12 hrs by Western blotting. Type of assay: functional, cell-based. In short, it runs like this: as §1
The test system of assay [9] is A549. The assay is described as follows: Induction of cell cycle arrest in human A549 cells assessed as increase in accumulation at G2/M phase at 1 to 5 uM incubated for 12 hrs by propidium iodide staining based FACS analysis. (In general: In flow cytometry, cells or beads pass a laser one at a time.)
Assay [10] deals with A549. The assay is described as follows: Inhibition of topoisomerase 2alpha protein expression in human A549 cells at 1 to 10 uM incubated for 12 hrs by Western blotting. Type of assay: functional, cell-based. In short, it runs like this: as §3
Assay [11] concerns A549. The assay is described as follows: Induction of cell cycle arrest in human A549 cells assessed as reduction in accumulation at G1 phase at 1 to 5 uM incubated for 12 hrs by propidium iodide staining based FACS analysis.
Assay [12] addresses DNA topoisomerase 2-alpha (Homo sapiens) (UniProt P11388). The assay is described as follows: Inhibition of topoisomerase 2alpha in human A549 cells assessed as reduction in enzyme-mediated super coliling activity by measuring induction of pBR322 DNA relaxation at 100 uM incubated for 12 hrs by ethidium bromide staining based agarose gel electrophoresis method. Type of assay: cell-based.

pIC50: −log10 of the molar value. Active and inactive are the calls of the source. No cut-off for these calls is given here.

DNA topoisomerase 2-alpha (Homo sapiens), sequence (P11388 whole entry): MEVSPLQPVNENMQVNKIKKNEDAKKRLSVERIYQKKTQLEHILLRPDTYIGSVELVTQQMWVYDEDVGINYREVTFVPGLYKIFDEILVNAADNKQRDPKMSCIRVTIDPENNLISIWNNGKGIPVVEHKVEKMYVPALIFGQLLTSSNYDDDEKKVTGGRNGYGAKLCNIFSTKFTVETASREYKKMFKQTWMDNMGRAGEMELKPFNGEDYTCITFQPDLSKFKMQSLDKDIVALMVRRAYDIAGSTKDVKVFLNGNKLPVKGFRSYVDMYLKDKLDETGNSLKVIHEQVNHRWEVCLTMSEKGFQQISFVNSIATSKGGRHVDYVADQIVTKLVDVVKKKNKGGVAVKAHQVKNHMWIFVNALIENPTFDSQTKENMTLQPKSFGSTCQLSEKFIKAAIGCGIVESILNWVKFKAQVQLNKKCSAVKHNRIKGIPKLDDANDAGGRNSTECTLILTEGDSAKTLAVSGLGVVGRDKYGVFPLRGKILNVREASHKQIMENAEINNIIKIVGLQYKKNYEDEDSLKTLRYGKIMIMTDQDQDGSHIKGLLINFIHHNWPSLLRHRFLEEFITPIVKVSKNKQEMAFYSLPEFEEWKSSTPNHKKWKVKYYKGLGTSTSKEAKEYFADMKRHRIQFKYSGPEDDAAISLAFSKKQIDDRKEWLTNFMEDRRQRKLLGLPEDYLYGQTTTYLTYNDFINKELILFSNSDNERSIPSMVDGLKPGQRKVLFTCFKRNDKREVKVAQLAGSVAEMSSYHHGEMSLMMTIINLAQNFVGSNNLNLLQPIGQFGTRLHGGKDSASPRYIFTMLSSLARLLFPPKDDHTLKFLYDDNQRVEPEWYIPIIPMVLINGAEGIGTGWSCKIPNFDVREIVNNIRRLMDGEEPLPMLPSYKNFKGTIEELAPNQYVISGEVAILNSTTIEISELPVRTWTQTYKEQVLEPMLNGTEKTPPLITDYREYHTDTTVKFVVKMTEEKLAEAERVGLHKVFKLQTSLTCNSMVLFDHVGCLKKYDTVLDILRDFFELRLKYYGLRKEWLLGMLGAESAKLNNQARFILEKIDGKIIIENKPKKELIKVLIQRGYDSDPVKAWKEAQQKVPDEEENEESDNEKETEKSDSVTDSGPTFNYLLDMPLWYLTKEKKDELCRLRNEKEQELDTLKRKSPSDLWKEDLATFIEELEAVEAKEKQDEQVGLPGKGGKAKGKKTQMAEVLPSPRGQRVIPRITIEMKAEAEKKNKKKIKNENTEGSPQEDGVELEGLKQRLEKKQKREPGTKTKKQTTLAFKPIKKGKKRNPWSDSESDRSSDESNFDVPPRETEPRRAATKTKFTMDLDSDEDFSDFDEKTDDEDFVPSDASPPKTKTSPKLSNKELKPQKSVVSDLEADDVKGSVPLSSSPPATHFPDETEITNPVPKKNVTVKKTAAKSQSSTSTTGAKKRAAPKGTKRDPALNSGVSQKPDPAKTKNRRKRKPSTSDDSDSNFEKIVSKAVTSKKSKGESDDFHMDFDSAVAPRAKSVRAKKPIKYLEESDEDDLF

For the compound `COc1cc([C@@H]2c3cc4c(cc3[C@@H](Nc3nc(CC(=O)NC5CCCC5)cs3)[C@H]3COC(=O)[C@H]23)OCO4)cc(OC)c1O`, the pIC50 in the assay with A549 [1] was 5.04; in the assay on WI-38, 4.54; with LoVo, 4.68; in the assay on HeLa it was 4.85; in the assay on HepG2, 4.72.

`COc1cc([C@@H]2c3cc4c(cc3[C@@H](Nc3nc(CC(=O)N5CCN(C6CCCC6)CC5)cs3)[C@H]3COC(=O)[C@H]23)OCO4)cc(OC)c1O`: the pIC50 with A549 [1] is 5.89; with WI-38, 4.18; in the assay with LoVo, 5.04; in the assay on HeLa, 5.36; in the assay on HepG2, 5.07. In addition, the Activity result in the assay with A549 [2], with A549 [3], in the assay on A549 [6], in the assay on A549 [7], in the assay with A549 [8] and with A549 [9] was “Dose-dependent effect” each time. The Activity result in the assay with A549 [11] was “Dose-dependent effect”. The result with A549 [4] was Active. For the same compound, the inhibition entry with A549 [5] and in the assay on A549 [10] was “Dose-dependent effect” throughout. For the same compound, the inhibition entry in assay [12] is “Active”.

Take `COc1cc([C@@H]2c3cc4c(cc3[C@@H](O[C@@H]3O[C@@H]5CO[C@@H](C)O[C@H]5[C@H](O)[C@H]3O)[C@H]3COC(=O)[C@H]23)OCO4)cc(OC)c1O` [ETOPOSIDE]: the pIC50 in the assay on A549 [1] is 5.04; in the assay on WI-38, 4.59; in the assay on LoVo, 4.73; with HeLa it was 4.95; in the assay on HepG2, 5.04.

With `COc1cc([C@@H]2c3cc4c(cc3[C@@H](Nc3nc(CC(=O)NC5CC5)cs3)[C@H]3COC(=O)[C@H]23)OCO4)cc(OC)c1O`, the pIC50 with A549 [1] was 4.95; in the assay with WI-38, 4.25; in the assay with LoVo, 4.72; in the assay on HeLa, 4.76; in the assay on HepG2, 4.99.

`COc1cc([C@@H]2c3cc4c(cc3[C@@H](Nc3nc(CC(=O)N5CCN(C)CC5)cs3)[C@H]3COC(=O)[C@H]23)OCO4)cc(OC)c1O`: the pIC50 with A549 [1] is 4.65; with WI-38, 4.55; in the assay with LoVo, 4.56; in the assay with HeLa, 4.78; with HepG2 it was 4.73.

In the case of `COc1cc([C@@H]2c3cc4c(cc3[C@@H](Nc3nc(CC(=O)N5CCOCC5)cs3)[C@H]3COC(=O)[C@H]23)OCO4)cc(OC)c1O`, the pIC50 is 4.73 in the assay on A549 [1]; 4.47 with WI-38; 4.43 with LoVo; 4.83 with HeLa; 4.82 in the assay on HepG2.

For the compound `COc1cc([C@@H]2c3cc4c(cc3[C@@H](Nc3nc(CC(=O)NC5CCCCC5)cs3)[C@H]3COC(=O)[C@H]23)OCO4)cc(OC)c1O`, the pIC50 is 5.03 with A549 [1]; 4.11 with WI-38; 4.72 in the assay on LoVo; 4.97 with HeLa; 4.79 in the assay on HepG2.

On to `CCOC(=O)Cc1csc(N[C@@H]2c3cc4c(cc3[C@@H](c3cc(OC)c(O)c(OC)c3)[C@H]3C(=O)OC[C@@H]32)OCO4)n1`, for which the pIC50 with A549 [1] was 5.03; in the assay on WI-38, 4.35; in the assay on LoVo, 5.15; in the assay on HeLa, 4.90; in the assay with HepG2, 6.92.

As to `CCOC(=O)c1csc(N[C@@H]2c3cc4c(cc3[C@@H](c3cc(OC)c(O)c(OC)c3)[C@H]3C(=O)OC[C@@H]32)OCO4)n1`, the pIC50 in the assay on A549 [1] was 6.80; with WI-38, 4.26; with LoVo it was 5.30; in the assay on HeLa it was 5.25; in the assay with HepG2, 6.89. In addition, the Activity entry in the assay with A549 [2], in the assay on A549 [3], in the assay on A549 [6], in the assay on A549 [7], with A549 [8] and with A549 [9] was “Dose-dependent effect” each time. In the assay with A549 [11], the Activity result is “Dose-dependent effect”. Also, the outcome in the assay on A549 [4] was Active. Also, the inhibition result with A549 [5] and with A549 [10] was “Dose-dependent effect” each time. Also, the inhibition result in assay [12] was “Active”.

`COc1cc([C@@H]2c3cc4c(cc3[C@@H](Nc3nc(CC(=O)O)cs3)[C@H]3COC(=O)[C@H]23)OCO4)cc(OC)c1O`: the pIC50 was 5.08 in the assay with A549 [1]; 4.37 in the assay with WI-38; 4.99 in the assay on LoVo; 5.06 in the assay on HeLa; 5.03 in the assay with HepG2.

The term pIC50 denotes −log10 of the IC50, conventionally taken in molar units.
